What was measured:
[1] = "under the same conditions"; cited from earlier work
[2] = Transmission electron microscopy, aggregation and disaggregation; type: physicochemical
In short: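 Droplets of the peptide, the test compound, or the test compound bound to NK1R at 1:1 molar ratio were placed on carbon-coated holey grids. The NK1R sample alone was negatively stained with sodium phosphotungstate and dried at room temperature for 12 h before TEM imaging.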

Fe = type: binding; details: until molar ratio Fe (II) to peptide 1 of 1:1; peptide 1 10.0 μM; TBS pH 7.4
[3] = Relaxivity r1, 0.5 T MR system; type: physicochemical; details: TBS pH 7.4, 50.0 mM Tris, 50.0 mM NaCl, 37 °C, 1-100 μM, inversion recovery, slope of 1/T1 versus concentration
[4] = target: probe 1 (terpyridine-Fe (II) complex of the Gd (III)-DOTA peptide 1, a modified substance P); assay: fluorescence polarisation
[5] = target: probe 1 (terpyridine-Fe (II) complex of the Gd (III)-DOTA peptide 1, a modified substance P); assay: T1 relaxation rate
[6] = target: probe 1 (terpyridine-Fe (II) complex of the Gd (III)-DOTA peptide 1, a modified substance P); assay: other fluorescence titration

## O=C([O-])CN(CCN(CC(=O)[O-])CC(=O)O)CCN(CC(=O)[O-])CC(=O)O.[Gd+3] [Gd-(DTPA)]
[1]
  relaxivity r1, clinical contrast agents: 4.6 mM⁻¹ s⁻¹

## MLGFFQQPKPRKKKKKK(Tpy)K(Tpy)KK(Dye)DOTA [peptide 1]
[2]; nanofibers, peptide 1 alone, 10.0 μM in TBS pH 7.4
  length (TEM): several hundred nm
[2]; threadlike network of nanofibers, peptide 1 alone, 10.0 μM in TBS pH 7.4
  diameter (TEM): approximately 3.5 nm
Fe
  fluorescence at 610 nm upon addition of Fe (II) ions: decreased
[3]
  relaxivity r1: 11.8 mM⁻¹ s⁻¹

## CC(O)CN1CCN(CC(=O)[O-])CCN(CC(=O)[O-])CCN(CC(=O)[O-])CC1.[Gd+3] (stereo not shown) [Gd-(HP-DO3A)]
[1]
  relaxivity r1, clinical contrast agents: 4.3 mM⁻¹ s⁻¹

## neurokinin-1 receptor (NK1R), recombinant
[4]
  Kd: 2.3 µM
[5]
  stoichiometry N: 1 probe 1:NK1R
[6]
  fold increase of the fluorescence intensity of probe 1 at 610 nm: 3 fold

B1: NK1R: recombinant NK1R (TACR1) expressed in Rosetta (DE3), purified using nickel affinity chromatography (protein)
chain: MDNVLPVDSDLSPNISTNTSEPNQFVQPAWQIVLWAAAYTVIVVTSVVGNVVVMWIILAHKRMRTVTNYFLVNLAFAEASMAAFNTVVNFTYAVHNEWYYGLFYCKFHNFFPIAAVFASIYSMTAVAFDRYMAIIHPLQPRLSATATKVVICVIWVLALLLAFPQGYYSTTETMPSRVVCMIEWPEHPNKIYEKVYHICVTVLIYFLPLLVIGYAYTVVGITLWASEIPGDSSDRYHEQVSAKRKVVKMMIVVVCTFAICWLPFHIFFLLPYINPDLYLKKFIQQVYLAIMWLAMSSTMYNPIIYCCLNDRFRLGFKHAFRCCPFISAGDYEGLEMKSTRYLQTQGSVYKVSRLETTISTVVGAHEEEPEDGPKATPSSLDLTSNCSSRSDSKTMTESFSFSSNVLS
[2]; NK1R multimers, 1.0 μM, stained with sodium phosphotungstate 2.0 wt%, TBS pH 7.4
  diameter (TEM): approximately 3.8 nm
